# Assay outcomes deposited in PubChem BioAssay by several laboratories.
# TLR9-MyD88 block – inhibitors of TLR9-MyD88 association in cells, primary screen, cell-based, CHO, BLA complementation, fluorescence. AID 504734, 2011. inhibition, % at 4.98 µM. CCF4 FRET ratio. Toll-like receptor 9 (Homo sapiens) + Myeloid differentiation primary response protein …. 0.21% of 340,000 active;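 active = inhibition above the mean over all tested compounds plus 3 SD, cut at about 21% in these data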;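 note: 0% = DMSO only wells and 100% = clavulanate BLA inhibitor control wells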
# MC4R barr agon – MC4R agonists recruiting beta-arrestin, primary screen, cell-based, luminescence, agonist arm of biased-ligand search; U2OS MC4R beta-arrestin complementation; percent of melanotan II response, DMSO zero; activation, % at 8.9 µM; 0.98% of 360,000 active; Melanocortin receptor 4 (Homo sapiens), P32245;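 active = activation above a per-plate cutoff, the mean activation of sample wells on that plate plus 3 SD, cut at about 8% in these data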
# MC4R antag cAMP – MC4R antagonists of cAMP signaling, primary screen, cell-based, TR-FRET, antagonist arm of biased-ligand search; 0.48% of 360,000 active; MC4R-expressing cells, MTII-stimulated cAMP, LANCE TR-FRET; inhibition, % at 6.5 µM; Melanocortin receptor 4 (Homo sapiens), P32245;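 active = inhibition above its plate's cutoff, the mean of tested wells on that plate plus 3 SD, cut at about 29% in these data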;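 note: 0% = Melanotan II alone and 100% = Melanotan II plus saturating MCL0020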
#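 material = U2OS cells stably expressing human melanocortin 4 receptor (MC4R) | also added = Melanotan II challenge | dosing = single nominal compound dose of 6.5 µM | detection = TR-FRET with Eu-cAMP and labeled anti-cAMP, 671 nm | replication = singlicate | timing = compound 30 min, challenge 1 h, detection 1 h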
# MIN6 prolif – inducers of MIN6 beta-cell proliferation, primary screen, ATP luminescence, uHTS; MIN6 cells proliferation, ATPlite luminescence, 48 h; cells starved in 0.2% serum; 100% = growth in 10% serum; proliferation, % at 10 µM; 0.29% of 330,000 active; AID 2380, 2010;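 active = compounds whose signal lies at least 3.5 SD above the mean of all wells on their plate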;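 note: 0% = DMSO-treated cells in low-serum medium and 100% = 10% serum control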
# TLR4 MyD88 comp – inhibitors of TLR4-MyD88 association in cells, primary screen, cell-based, HeLa CL3-4, BLA complementation, FRET ratio | 0.18% of 200,000 active | AID 861, 2007 | HeLa CL3-4 TLR4/MyD88 BLA complementation | inhibition, % at 8.4 µM | Toll-like receptor 4 (Homo sapiens) + Myeloid differentiation primary response protein …; in the data active = inhibition above about 25%;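 note: 0% = vehicle and 100% = reference inhibitor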
# NOD2 RIPK2 PPI – NOD2-RIPK2 binding disruptors in cells, primary screen, fluorescence, CHO cells, BLA complementation | CCF4 ratio | inhibition, % at 4.98 µM | 0.38% of 360,000 active | AID 624267, 2012; in the data active = inhibition above about 21%;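 note: 0% = vehicle only and 100% = reference blocker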
# Target sequence (O43353 whole entry, looked up): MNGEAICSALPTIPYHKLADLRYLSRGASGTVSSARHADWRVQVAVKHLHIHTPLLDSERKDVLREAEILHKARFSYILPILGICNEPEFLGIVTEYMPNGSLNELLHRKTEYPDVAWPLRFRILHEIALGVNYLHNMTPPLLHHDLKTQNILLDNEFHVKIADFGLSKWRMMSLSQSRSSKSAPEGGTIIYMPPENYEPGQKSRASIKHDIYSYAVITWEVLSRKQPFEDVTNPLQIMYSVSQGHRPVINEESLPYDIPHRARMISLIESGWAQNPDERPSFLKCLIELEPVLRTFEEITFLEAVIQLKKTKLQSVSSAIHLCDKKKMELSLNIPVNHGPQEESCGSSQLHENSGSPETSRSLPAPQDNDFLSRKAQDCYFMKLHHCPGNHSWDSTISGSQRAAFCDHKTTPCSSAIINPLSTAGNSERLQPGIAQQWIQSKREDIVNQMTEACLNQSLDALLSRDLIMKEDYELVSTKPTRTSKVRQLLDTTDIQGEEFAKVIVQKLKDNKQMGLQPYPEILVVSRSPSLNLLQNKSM
# An asterisk follows results filed as active; . = not tested or not shown; ! = not active in a repeat. This is a sample that favours compounds with a hit; in the whole collection about 2.1% have one here.
SMILES,TLR9-MyD88 block,MC4R barr agon,MC4R antag cAMP,MIN6 prolif,TLR4 MyD88 comp,NOD2 RIPK2 PPI
COc1cccc(OC)c1C(=O)Oc1ccc2c(c1)O/C(=C\c1ccncc1)C2=O,-0.6,8.6*,6.4,0.0,-10.0,-3.5
Cc1ccnc(NS(=O)(=O)c2ccc(NS(=O)(=O)c3ccccc3)cc2)n1,-3.8,0.3,-2.0,-2.3,3.2,-6.8
CC(OC(=O)CCN=C1NS(=O)(=O)c2ccccc21)C(=O)N(C)C1CCCCC1 (centres undefined),-4.7,-0.2,11.6,2.2,.,-10.6
COc1ccc(NC(=S)N(CCc2ccc(OC)c(OC)c2)Cc2ccccn2)cc1,-5.5,-1.1,15.8,-0.4,-5.8,0.2
C#CCNC(=O)C1=C[C@H](c2cn(C(C)=O)c3ccccc23)C[C@H](OCc2ccc(CO)cc2)O1,-12.5,-0.1,16.5,-4.9,-2.2,-10.8
N#Cc1c(N)nc2c(c1-c1ccc3c(c1)OCO3)CCCCCC2,-16.7,2.8,9.2,-2.2,9.4,-12.6
O=C(c1cccc(Cl)c1)c1nn(-c2ccccc2)c(=O)cc1C(F)(F)F,-7.2,8.5*,-5.0,-4.0,0.4,0.4
CC(C)=CCC/C(C)=C/Cc1c(O)ccc(C(=O)/C=C/c2ccc(O)cc2)c1O,-3.1,8.6*,6.9,-6.7,-1.6,-0.7
CC(C)c1ccc(OCC(O)CN2CCN(c3ccccc3)CC2)cc1 (centres undefined),-7.5,8.9*!,-4.2,-1.4,-0.2,-7.4
O=C(Nc1ccccc1C(=O)Nc1ccccc1)c1cccs1,-14.5,9.0*,10.3,-2.1,.,-1.1
Cc1ccc(NC(=O)c2ncn(CCCNCCCc3ccccc3)n2)cc1C,1.9,1.9,0.4,.,.,5.7
Cc1cccc(OCCn2cc(/C=N/NC(=O)c3ccncc3)c3ccccc32)c1,1.4,-1.2,9.2,0.0,4.0,0.0
COc1ccc(-c2cc(C#N)nc(NN)n2)cc1,-2.3,-0.1,-1.0,-1.5,.,-7.7
Cn1c(/C=C/c2ccc(Br)cc2)nc2ccccc2c1=O,-0.8,9.0*,25.6,-0.1,.,8.5
O=C1C=C(c2cc(F)ccc2F)C[C@@H](c2ccc(F)cc2)C1,-1.8,1.6,15.3,-2.4,.,5.3
Cc1cc(C(=O)COc2ccc([N+](=O)[O-])cc2)c(C)n1C1CC1,-2.2,-0.4,1.2,-4.6,.,2.9
CC1=C(C(=O)OC2CCCCC2)C(c2ccccc2Br)NC(=O)N1 (centres undefined),-14.5,8.2*,7.9,-3.5,.,-4.3
CC(NC(=O)Cc1ccccc1)C(=O)O (centres undefined),-16.6,0.4,-0.9,-1.0,.,-8.2
Cc1nc2ccccc2n2c(O)c(CC(=O)O)cc12,9.1,8.3*,-29.6,1.0,-22.9,11.4
COc1ccc2oc(C(=O)OCC(=O)NCCN3C(=O)CSC3=O)c(C)c2c1,-6.2,-2.4,13.3,-2.8,-0.9,-10.6
CC(=O)Oc1cccc(N2C(=O)c3ccc(C(=O)Nc4c[nH]c(=O)[nH]c4=O)cc3C2=O)c1,-3.4,-0.1,41.6*,2.7,6.2,2.1
NC(=O)c1ccsc1NC(=O)c1ccc(S(=O)(=O)N2CCCc3ccccc32)cc1,2.3,8.5*,6.5,-4.5,3.7,-8.9
CC(=O)Nc1cc(-c2ccc(CO)cc2)cn2c(-c3ccc(F)c(Cl)c3)cnc12,.,9.1*,15.2,.,.,-12.7
Cc1cccc(C(=O)N/C(=C\c2ccco2)C(=O)N2CCCC2)c1,5.7,-1.1,0.9,2.3,.,-6.6
CCOC(=O)c1oc2ccccc2c1NC(=O)c1ccc2c(c1)OCO2,0.3,9.4*,10.8,4.3,1.1,-12.9
SMILES,TLR9-MyD88 block,MC4R barr agon,MC4R antag cAMP,MIN6 prolif,TLR4 MyD88 comp,NOD2 RIPK2 PPI
Cc1ccc2nc(N(CCCN(C)C)C(=O)COc3ccc(Cl)cc3)sc2c1,4.9,8.8*,-5.2,-3.1,0.5,15.2
Cc1cc(C)c(OCC(=O)Nc2cccc(NC(=O)c3ccco3)c2)c(Br)c1,1.7,-1.1,-1.8,-4.0,-6.2,-13.3
CCOC(=O)C1=C(Cc2ccc(Cl)cc2)C(=O)c2ccccc2C1=O,2.0,6.6,25.4,-5.7,8.0,29.0*
CN(C)C=Nc1nonc1-c1ccccc1,-8.5,-0.7,17.2,-0.2,.,0.2
Cc1cccc(N2CCN(C(=O)Cn3sc4nc(C)cc(C)c4c3=O)CC2C)c1 (centres undefined),16.3,0.5,2.6,-6.6,-6.5,22.9*
COc1cc2nc(Nc3ccc(C)c(C)c3)nc(N)c2cc1OC,2.7,0.3,2.9,-7.0,.,3.0
CC(=O)Oc1ccc2c(=O)oc(-c3ccccc3)nc2c1,-1.1,0.3,14.7,-3.2,.,0.1
N/C(Cc1ccc(Cl)cc1Cl)=N\OC(=O)c1ccc(Br)o1,1.3,8.3*,13.3,-4.8,.,-1.3
Cc1cccc(NC(=O)CCSc2ccccc2)c1C,-1.1,8.7*,8.1,-1.9,4.0,2.9
O=C(Nc1ccccc1F)c1ccc2nc(N3C(=O)CCC3=O)sc2c1,0.5,0.0,32.8*,0.5,-1.6,-11.7
CCOc1ncccc1C(=O)Nc1ccccc1N1CCOCC1,-7.8,-0.6,5.3,-2.9,.,-10.1
Cc1cc2c(cc1C)CSC(c1ccc(O)cc1)SC2,9.7,8.6*,-4.7,-0.4,5.2,-1.6
CCOC(=O)c1c(NC(=O)Cn2nc(C(=O)O)c3ccccc3c2=O)sc(C)c1C,0.1,9.0*,-1.6,-1.5,.,-10.3
CC1=NNC(=O)/C1=C\c1cn(-c2ccccc2)nc1-c1ccc(F)cc1,-0.2,3.2,30.5*,.,2.6,4.0
CCCOc1cccc(C2C(C(=O)c3ccc(C)o3)=C(O)C(=O)N2c2nc(C)c(C(C)=O)s2)c1 (centres undefined),3.7,0.0,20.7,-2.9,.,-0.1
COc1ccccc1NC(=O)c1cc2ccccc2o1,-3.8,0.0,2.1,-1.3,14.6,-5.9
